According to ChEMBL document CHEMBL1126177, “Synthesis and biological evaluation of N alpha-(5-deaza-5,6,7,8-tetrahydropteroyl)-L-ornithine” (J Med Chem, 1992):

How the values were obtained:
MCF7 [1] = assay: In vitro effect on 10-formyltetrahydrofolate (10-CHO-THF) in MCF-7 cells at 1 uM(control= 1.7); Folate pools; format: functional, Homo sapiens
MCF7 [2] = assay: In vitro effect on folic acid (FA) in MCF-7 cells at 1 uM(control= 0.0); Folate pools; format: functional, Homo sapiens
MCF7 [3] = assay: In vitro effect on 5-methyltetrahydrofolate (5-CH3-THF) in MCF-7 cells at 1 uM(control= 0.7); Folate pools; format: functional, Homo sapiens
MCF7 [4] = assay: In vitro effect on dihydrofolate (DHF) in MCF-7 cells at 1 uM(control= 0.2); Folate pools; format: functional, Homo sapiens
MCF7 [5] = assay: In vitro effect on 10-formylfolic acid (10-CHO-FA) in MCF-7 cells at 1 uM(control= 0.1); Folate pools; format: functional, Homo sapiens
MCF7 [6] = assay: In vitro effect on 5-formyltetrahydrofolate (5-CHO-THF) in MCF-7 cells at 1 uM(control= 0.1); Folate pools; format: functional, Homo sapiens
MCF7 [7] = assay: In vitro effect on tetrahydrofolate (THF) in MCF-7 cells at 1 uM(control= 1.0); Folate pools; format: functional, Homo sapiens
MCF7 [8] = assay: In vitro effect on 10-formyldihydrofolate (10-CHO-DHF) in MCF-7 cells at 1 uM(control= 0.2); Folate pools; format: functional, Homo sapiens
MCF7 [9] = assay: In vitro effect on total folates in MCF-7 cells at 1 uM(control= 4.0); Folate pools; format: functional, Homo sapiens
MCF7 [10] = assay: In vitro effect on tetrahydrofolate (THF) in MCF-7 cells at 50 uM (control=1.0); Folate pools; format: functional, Homo sapiens
MCF7 [11] = assay: In vitro effect on 10-formyldihydrofolate (10-CHO-DHF) in MCF-7 cells at 100 uM (control= 0.2); Folate pools; format: functional, Homo sapiens
MCF7 [12] = assay: In vitro effect on 10-formylfolic acid (10-CHO-FA) in MCF-7 cells at 100 uM(control= 0.1); Folate pools; format: functional, Homo sapiens
MCF7 [13] = assay: In vitro effect on 5-methyltetrahydrofolate (5-CH3-THF) in MCF-7 cells at 50 uM(control=0.7); Folate pools; format: functional, Homo sapiens
MCF7 [14] = assay: In vitro effect on 5-methyltetrahydrofolate (5-CH3-THF) in MCF-7 cells at 100 uM (control= 0.7); Folate pools; format: functional, Homo sapiens
[15] = target: Bifunctional purine biosynthesis protein ATIC (Homo sapiens) (UniProt P31939); assay: Compound was evaluated for the inhibition of 5-aminoimidazole-4-carboxamide ribonucleotide transformylase obtained from human at 100 uM
Outline: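 AICAR transformylase partially purified from human MOLT-4 cells by a modified literature procedure. Activity was followed with a continuous spectrophotometric assay.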

MCF7 [16] = assay: In vitro effect on dihydrofolate (DHF) in MCF-7 cells at 100 uM (control= 0.2); Folate pools; format: functional, Homo sapiens
MCF7 [17] = assay: In vitro effect on 5-formyltetrahydrofolate (5-CHO-THF) in MCF-7 cells at 100 uM (control= 0.1); Folate pools; format: functional, Homo sapiens
MCF7 [18] = assay: In vitro effect on tetrahydrofolate (THF) in MCF-7 cells at 100 uM(control= 1.0); Folate pools; format: functional, Homo sapiens
MCF7 [19] = assay: In vitro effect on 10-formyldihydrofolate (10-CHO-DHF) in MCF-7 cells at 50 uM (control= 0.2); Folate pools; format: functional, Homo sapiens
MCF7 [20] = assay: In vitro effect on 10-formyltetrahydrofolate (10-CHO-THF) in MCF-7 cells at 100 uM (control= 1.7); Folate pools; format: functional, Homo sapiens
MCF7 [21] = assay: In vitro effect on folic acid (FA) in MCF-7 cells at 50 uM (control= 0.0); Folate pools; format: functional, Homo sapiens
MCF7 [22] = assay: In vitro effect on 10-formylfolic acid (10-CHO-FA) in MCF-7 cells at 50 uM(control= 0.1); Folate pools; format: functional, Homo sapiens
Thymidylate synthase = Thymidylate synthase (Homo sapiens, UniProt P04818); assay: Compound was evaluated for the inhibition of thymidylate synthase obtained from human; conditions: read-out: I50
Outline: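 Human thymidylate synthase came from an SV40-transformed fibroblast line, cloned and expressed in E. coli, and purified to homogeneity by affinity chromatography. Activity was measured by the ³H-release method.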

MCF7 [23] = assay: In vitro effect on dihydrofolate (DHF) in MCF-7 cells at 50 uM (control=0.2); Folate pools; format: functional, Homo sapiens
MCF7 [24] = assay: In vitro effect on folic acid (FA) in MCF-7 cells at 100 uM (control= 0.0); Folate pools; format: functional, Homo sapiens
MCF7 [25] = assay: In vitro effect on total folates in MCF-7 cells at 50 uM (control= 4.0); Folate pools; format: functional, Homo sapiens
Dihydrofolate reductase = target: T1, Dihydrofolate reductase (Homo sapiens, UniProt P00374); assay: Compound was evaluated for the inhibition of dihydrofolate reductase obtained from human; conditions: read-out: I50
T1 sequence (P00374 whole entry): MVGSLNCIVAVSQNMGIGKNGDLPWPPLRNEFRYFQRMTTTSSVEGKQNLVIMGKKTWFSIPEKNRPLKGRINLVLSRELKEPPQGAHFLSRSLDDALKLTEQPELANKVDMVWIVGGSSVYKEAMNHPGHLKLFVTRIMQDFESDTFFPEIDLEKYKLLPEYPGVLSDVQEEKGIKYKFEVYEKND

MCF7 [26] = assay: In vitro effect on 10-formyltetrahydrofolate (10-CHO-THF) in MCF-7 cells at 50 uM (control= 1.7); Folate pools; format: functional, Homo sapiens
MCF7 [27] = assay: In vitro effect on total folates in MCF-7 cells at 100 uM(control= 4.0); Folate pools; format: functional, Homo sapiens
MCF7 [28] = assay: In vitro effect on 5-formyltetrahydrofolate (5-CHO-THF) in MCF-7 cells at 50 uM(control=0.1); Folate pools; format: functional, Homo sapiens

Chain of Thymidylate synthase (P04818 whole entry): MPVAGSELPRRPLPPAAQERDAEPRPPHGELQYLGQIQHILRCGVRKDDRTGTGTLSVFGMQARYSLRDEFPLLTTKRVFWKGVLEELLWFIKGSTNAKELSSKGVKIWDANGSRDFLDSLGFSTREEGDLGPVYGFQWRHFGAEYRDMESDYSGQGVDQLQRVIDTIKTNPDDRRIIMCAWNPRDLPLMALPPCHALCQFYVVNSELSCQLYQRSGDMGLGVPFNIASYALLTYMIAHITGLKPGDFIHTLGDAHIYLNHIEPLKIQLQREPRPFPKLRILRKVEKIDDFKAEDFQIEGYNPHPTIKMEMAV
Chain of Bifunctional purine biosynthesis protein ATIC (Homo sapiens) (P31939 whole entry, looked up): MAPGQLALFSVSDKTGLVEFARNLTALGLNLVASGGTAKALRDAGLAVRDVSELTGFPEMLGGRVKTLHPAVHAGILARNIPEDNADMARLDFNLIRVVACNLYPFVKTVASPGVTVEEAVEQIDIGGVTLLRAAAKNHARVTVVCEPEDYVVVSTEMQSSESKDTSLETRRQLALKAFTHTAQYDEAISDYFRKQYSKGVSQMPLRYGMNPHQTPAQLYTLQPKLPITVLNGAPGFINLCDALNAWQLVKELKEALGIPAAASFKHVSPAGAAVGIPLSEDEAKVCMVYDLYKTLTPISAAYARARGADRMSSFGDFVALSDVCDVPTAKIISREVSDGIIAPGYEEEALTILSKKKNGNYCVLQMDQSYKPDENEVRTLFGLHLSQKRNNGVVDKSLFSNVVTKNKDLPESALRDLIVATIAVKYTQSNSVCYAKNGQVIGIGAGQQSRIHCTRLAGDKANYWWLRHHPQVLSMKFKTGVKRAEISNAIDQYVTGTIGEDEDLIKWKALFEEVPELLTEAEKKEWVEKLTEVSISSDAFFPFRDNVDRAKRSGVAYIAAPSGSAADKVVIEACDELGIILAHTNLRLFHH

CN(Cc1cnc2nc(N)nc(N)c2n1)c1ccc(C(=O)N[C@@H](CCC(=O)O)C(=O)O)cc1 [METHOTREXATE]
Activity (MCF7 [1]): 0.8 pM (10e6*cells)-1 | Activity (MCF7 [2]): 0.1 pM (10e6*cells)-1 | Activity (MCF7 [3]): 0.1 pM (10e6*cells)-1 | Activity (MCF7 [4]): 1.6 pM (10e6*cells)-1 | Activity (MCF7 [5]): 0.3 pM (10e6*cells)-1 | Activity (MCF7 [6]): 0.1 pM (10e6*cells)-1 | Activity (MCF7 [7]): 0.4 pM (10e6*cells)-1 | Activity (MCF7 [8]): 0.6 pM (10e6*cells)-1 | Activity (MCF7 [9]): 4.1 pM (10e6*cells)-1

NCCCC(NC(=O)c1ccc(NCC2CNc3nc(N)nc(O)c3C2)cc1)C(=O)O (stereo not given)
Activity (MCF7 [10]): 1 pM (10e6*cells)-1 | Activity (MCF7 [11]): 0.3 pM (10e6*cells)-1 | Activity (MCF7 [12]): 0.1 pM (10e6*cells)-1 | Activity (MCF7 [13]): 0.6 pM (10e6*cells)-1 | Activity (MCF7 [14]): 0.6 pM (10e6*cells)-1 | inhibition [15]: 16% | Activity (MCF7 [16]): 0.2 pM (10e6*cells)-1 | Activity (MCF7 [17]): 0.1 pM (10e6*cells)-1 | Activity (MCF7 [18]): 0.9 pM (10e6*cells)-1 | Activity (MCF7 [19]): 0.3 pM (10e6*cells)-1 | Activity (MCF7 [20]): 1.7 pM (10e6*cells)-1 | Activity (MCF7 [21]): 0 pM (10e6*cells)-1 | Activity (MCF7 [22]): 0.2 pM (10e6*cells)-1 | IC50 (Thymidylate synthase): 470 µM | Activity (MCF7 [23]): 0.2 pM (10e6*cells)-1 | Activity (MCF7 [24]): 0 pM (10e6*cells)-1 | Activity (MCF7 [25]): 4.1 pM (10e6*cells)-1 | IC50 (Dihydrofolate reductase): 2 µM | Activity (MCF7 [26]): 1.8 pM (10e6*cells)-1 | Activity (MCF7 [27]): 3.9 pM (10e6*cells)-1 | Activity (MCF7 [28]): 0.2 pM (10e6*cells)-1
